The assay has as its target T1, Endothelin-1 receptor (Sus scrofa, UniProt Q29010).
T1 sequence (Q29010 whole entry): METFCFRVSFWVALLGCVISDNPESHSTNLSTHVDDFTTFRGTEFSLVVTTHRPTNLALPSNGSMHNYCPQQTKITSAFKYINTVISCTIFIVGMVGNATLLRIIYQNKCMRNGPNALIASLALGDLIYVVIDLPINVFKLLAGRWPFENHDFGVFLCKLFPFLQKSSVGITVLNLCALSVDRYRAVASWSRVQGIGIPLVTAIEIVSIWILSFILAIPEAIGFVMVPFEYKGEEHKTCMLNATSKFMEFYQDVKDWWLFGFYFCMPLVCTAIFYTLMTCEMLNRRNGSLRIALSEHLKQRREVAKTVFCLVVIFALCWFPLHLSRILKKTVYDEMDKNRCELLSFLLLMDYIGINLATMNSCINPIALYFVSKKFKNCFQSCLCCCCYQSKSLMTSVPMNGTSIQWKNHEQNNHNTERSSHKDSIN
Kind of assay: Tested for the competitive binding versus [125I]- ET-1 determined in porcine cardiac ventricular membrane for Endothelin A receptor. The essentials: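 Membranes (porcine cardiac ventricle at 12 μg/mL for ETA; bovine cerebrum at 150 μg/mL for ETB) in pH 7.2 Tris/EGTA/Mg acetate/0.1% BSA buffer with protease inhibitors. Incubated with 100 pM [125I]ET-1 and varied compound for 1 h at 25 °C, then filtered and counted by gamma counter. IC50 given as mean ± SEM of ≥3 determinations.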

The text below walks through data of BindingDB's records for doi:10.1021/jm00077a013 (Takeda Chemical Industries, 1994).

Molecules are shown by their SMILES.

On to `CC[C@H](C)[C@H](NC(=O)[C@H](CC1CCCCC1)NC(=O)[C@@H](NC(=O)[C@H](CC(C)C)NC(=O)[C@H](Cc1c[nH]cn1)NC(=O)[C@@H]1CSSC[C@H](N)C(=O)N[C@@H](CO)C(=O)N[C@H]2CSSC[C@H](NC(=O)[C@H](CCC(=O)O)NC(=O)[C@H](CCCCN)NC(=O)[C@H](CC(=O)O)NC(=O)[C@H](CCSC)NC(=O)[C@H](CC(C)C)NC(=O)[C@H](CO)NC(=O)[C@H](CO)NC2=O)C(=O)N[C@@H](C(C)C)C(=O)N[C@@H](Cc2ccc(O)cc2)C(=O)N[C@@H](Cc2ccccc2)C(=O)N1)[C@@H](C)O)C(=O)N[C@@H](Cc1c[nH]c2ccccc12)C(=O)O`, for which the IC50 came to 0.7 nM.

For orientation: IC50 means the concentration that inhibits the measured activity by half. The low end stands for greater potency in that assay, the high end for weaker potency in that assay.
